Reference: ChEMBL document CHEMBL4138082 (Eur J Med Chem, 2017)
The source made the active and inactive calls. The calls are words filed in the database; no cut-off is given here.

Columns and labels:
HepG2 [1] = assay: Downregulation of HO-1 expression in human HepG2 cells after 24 hrs by protein array assay; format: functional, cell-based
Procedure, shortened: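 Lysates from HepG-2 cells treated 24 h were incubated overnight at 4 °C on a membrane array of 35 apoptosis-related proteins. A biotinylated detection antibody cocktail was then applied for 1 h at room temperature. Relative expression was read from chemiluminescent spots by densitometry.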

HepG2 [2] = assay: Induction of apoptosis in human HepG2 cells assessed as viable cells at 0.125 uM after 48 hrs by Annexin V-APC/7-AAD staining based flow cytometry (reference value: 91.07%); format: functional; settings: HepG2, 48 h, read-out: Activity
HepG2 [3] = assay: Cell cycle arrest in human HepG2 cells assessed as S phase accumulation at 0.25 uM after 48 hrs by propidium iodide staining based flow cytometry (reference value: 43.88%); format: functional
Procedure, shortened: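 HepG-2 cells were plated and grown 24 h at 37 °C, then treated 48 h at 0, 0.0625, 0.125 or 0.25 µM, with 0.1% DMSO as control. Cells were fixed overnight in 70% ethanol at 4 °C, treated with RNase A and stained with propidium iodide. DNA content was measured by flow cytometry to give cell-cycle phase distribution.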

HepG2 [4] = assay: Cell cycle arrest in human HepG2 cells assessed as G1 phase accumulation at 0.25 uM after 48 hrs in presence of hemoglobin by propidium iodide staining based flow cytometry (reference value: 52.93%); format: functional
HepG2 [5] = assay: Induction of apoptosis in human HepG2 cells assessed as cell population with intact mitochondrial membrane potential at 0.0625 uM measured after 48 hrs by JC-1 staining based flow cytometry (reference value: 98.51%); format: functional
Procedure, shortened: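 HepG-2 cells were exposed 48 h to 0.0625, 0.125 or 0.25 µM or to vehicle, then washed in PBS and stained with JC-1 in the dark. Red aggregate versus green monomer fluorescence was measured by flow cytometry to give the percentages of cells with healthy versus collapsed mitochondrial membrane potential.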

HepG2 [6] = assay: Induction of apoptosis in human HepG2 cells assessed as late apoptotic cells at 0.0625 uM after 48 hrs in presence of hemoglobin by Annexin V-APC/7-AAD staining based flow cytometry (reference value: 3.36%); format: functional
HepG2 [7] = assay: Induction of apoptosis in human HepG2 cells assessed as chromatin condensation at 0.0625 to 0.25 uM measured after 48 hrs by Hoechst 33258 staining based fluorescent microscopic analysis; format: functional, cell-based
Procedure, shortened: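 After 48 h exposure to 0.0625, 0.125 or 0.25 µM, or to 0.1% DMSO vehicle, HepG-2 cells were stained with Hoechst 33258. Nuclear morphology, including chromatin condensation and fragmentation, was inspected by fluorescence microscopy.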

SMILES: C[C@H]1CCC/C=C/[C@@H]2C[C@H](OC(=O)CCCC(=O)OCCOc3no[n+]([O-])c3S(=O)(=O)c3ccccc3)C[C@H]2[C@H](OC(=O)CCCC(=O)OCCOc2no[n+]([O-])c2S(=O)(=O)c2ccccc2)/C=C/C(=O)O1
- Activity (HepG2 [1]): Active
- viability at 0.125 µM (HepG2 [2]): 63%
- Activity (HepG2 [3]): 72.16%
- Activity (HepG2 [4]): 72.34%
- Activity (HepG2 [5]): 83.42%
- Activity (HepG2 [6]): 6.68%
- Activity (HepG2 [7]): Active
